Assay outcomes deposited in PubChem BioAssay by several laboratories.
PostGolgi yeast: growth inhibition of a yeast mutant, post-Golgi transport screen | post-Golgi transport phenotypic cell assay | inhibition, % at 10 µM | hit rate 0.9% among 98,000 | AID 739;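 also: yeast cells grown in 1536-well plates; yeast grown about 18 h at 30C before absorbance read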
PostGolgi ctrl: growth of the yeast control strain, post-Golgi counter-screen. efflux-deficient yeast background strain, growth absorbance A615, 16 h. inhibition, % at 10 µM. hit rate 5% among 98,000. AID 738
PLK1 kinase inh: blocks human PLK1 kinase activity | P53350 | recombinant PLK1 kinase, TR-FRET peptide phosphorylation | inhibition, % at 10 µM | hit rate 0.53% among 97,000 | AID 619;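 active = inhibition of 50% or more in the single-concentration screen; inactive = inhibition below 50%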;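 also: 0% = DMSO max control and 100% = H-89 dihydrochloride min control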
Rev-RRE block: HIV Rev-RRE protein-RNA interaction inhibition; P05866; Rev peptide-RRE RNA binding, FRET; inhibition, % at 8 µM; hit rate 0.79% among 97,000; AID 704;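 active = inhibition above the screen-wide mean plus 3 SD, cut at about 35% in these data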;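 also: 0% = median DMSO wells and 100% = median Neomycin B control wells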
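System: Cy5-labelled duplex RRE RNA binding fluorescein-labelled HIV Rev peptide; Signal: fluorescein-to-Cy5 FRET, 480 nm excitation; Also added: labelled Rev peptide; Compound: one concentration, 8 µM nominal; Buffer or medium: HEPES pH 7.5 salt buffer with EDTA; Read-out: % inhibition of FRET ratio versus controls; Schedule: 5 min preincubation and 15 min binding, 25 °C.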
EphB4 ephrin blk: antagonists of human EphB4-ephrin-B2 interaction. EphB4 LBD / TNYL-RAW-Alexa532 peptide, fluorescence polarization. inhibition, % at 7 µM. hit rate 0.15% among 97,000. AID 720;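 active = inhibition above the screen-wide mean inhibition plus 3 SD, cut at about 15% in these data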;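 also: 0% = DMSO wells and 100% = excess unlabeled TNYL-RAW peptide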
PLK1 PBD inh: blocks phosphopeptide binding to human Plk1 polo box domain. P53350. Plk1 PBD phosphopeptide binding, fluorescence polarization. inhibition, %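 (tested at about 20 µM)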. hit rate 0.13% among 97,000. AID 693; in the data active = inhibition above about 34%, passing the limit was not always enough
* = called active by the depositor; · = not tested or not shown; [ ] = dose if it differs, or a comment. Shown are actives, neighbours in structure and some others; about 6.4% of the full set was active somewhere. Rule as the data show it, unless noted: active = inhibition above about 30%; inactive = the rest.

SMILES	PostGolgi yeast	PostGolgi ctrl	PLK1 kinase inh	Rev-RRE block	EphB4 ephrin blk	PLK1 PBD inh
Cc1ccc(C)c(N2CCN(c3ncnc4c3cnn4-c3ccccc3)CC2)c1	-4	10	3	11	-1	16
O=C(NCC1CCCO1)C1CCN(C(=O)c2ccc(Br)cc2)CC1 (centres undefined)	9	5	-18	6	-2	-1
CC1=C(C(=O)NC2CCC(C)CC2)C2(CCC(C)CC2)OC1=O (centres undefined)	-7	4	-6	6	-3	18
CN(Cc1ccccc1)c1nc2c(c(=O)n(C)c(=O)n2C)n1CCSc1ncccn1	-7	6	·	·	·	·
CCCCn1c(SCC(=O)N2CCCc3ccccc32)nc2c1c(=O)n(C)c(=O)n2C	3	18	5	13	9	-9
O=c1c(Cc2ccc(Cl)cc2Cl)c(O)ccn1Cc1ccc(Cl)cc1	14	62*	-8	11	3	1
CCCC(C)C(=O)Nc1nc(C)c(-c2csc(Nc3ccccc3OC)n2)s1 (centres undefined)	-2	1	-8	-5	-3	-12
N=c1c2c(-c3ccccc3)c(-c3ccccc3)n(Cc3ccccc3)c2ncn1CCCn1ccnc1	95*	77*	-2	14	-1	-33
Cc1ccc(S(=O)(=O)NCCC(=O)NC2CCCC2)cc1	-1	-3	-4	7	-9	23
O=C(Nc1ncc(Cc2cc(Cl)ccc2Cl)s1)c1ccc([N+](=O)[O-])cc1	7	31*	-16	0	2	-1
COCCNC(=O)C(c1ccc(F)cc1)N(CC1CCCO1)C(=O)CCC(=O)Nc1ccccn1 (centres undefined)	31*	1	-5	4	-2	-2
Cc1onc(-c2ccccc2Cl)c1C(=O)N1CCN(c2cccc(Cl)c2)CC1	20	-7	-7	·	·	-11
O=C1c2cccc3c(N4CCCCC4)ccc(c23)C(=O)N1c1ccc(Cl)cn1	·	·	-20	121*[fluorescence artefact?]	-4	-91
COCCn1c(C)cc(C(=O)COc2nc3ccccc3nc2C)c1C	-2	5	-9	7	20*	-7
O=C(COc1ccc(Cl)cc1)Nc1ccc(N2CCN(C(=O)c3ccco3)CC2)cc1	88*	13	-9	-3	-7	3
CC1Cn2c(nnc2-c2ccccc2O)S1 (centres undefined)	-1	11	-20	8	4	27
CC(=O)c1cccc(NC(=O)CN(c2ccc(C)cc2)S(=O)(=O)c2cccc3nonc23)c1	-4	34*	-1	16	5	-7
O=S(=O)(N/N=C\c1cn(-c2ccccc2)nc1-c1ccccc1)c1ccccc1	15	20	-13	3	-2	6
C/C=C/c1ccc(Oc2nnnn2-c2ccc(C(N)=O)cc2)c(OC)c1	0	2	-2	3	4	-14
Cc1ccc(C2=NN3C(C2)c2ccccc2OC32C(=O)Nc3ccccc32)cc1 (centres undefined)	-5	18	-9	17	3	15
Cc1cc(C)n(CC(O)CN2c3ccccc3Sc3ccccc32)n1 (centres undefined)	0	43*	-13	-5	3	-35
CCn1c(SCC(=O)NCC(=O)Nc2ccc(F)cc2)nnc1-c1ccncc1	-2	35*	-12	0	-15	-7
FCCCOc1ccc(/C=N/OCc2ccc(Cl)cc2)cc1	-2	8	-8	19	8	-7
COc1ccc2c(C)nc(Nc3nc(C)cc(=O)[nH]3)nc2c1	·	·	1	10	-4	-13
CCOCCCNC(=O)COc1ccc(OC)cc1	-10	-6	-6	2	2	-19
SMILES	PostGolgi yeast	PostGolgi ctrl	PLK1 kinase inh	Rev-RRE block	EphB4 ephrin blk	PLK1 PBD inh
Cc1c(C(=O)N2CCOCC2)sc2nc(-c3ccccc3)cn12	-4	7	-9	5	2	-3
Cc1ccccc1C(=O)N1CCN(c2ccc(NC(=O)CSc3ccc(Cl)cc3)cc2)CC1	79*	53*	-8	-2	-7	1
Cc1ccc(C(=O)Nc2ccc(Br)c(C(F)(F)F)c2)cc1	36*	27	-4	28	2	5
OC(c1ccc(OCc2ccccc2)cc1)c1nnc(-c2ccccc2)o1 (centres undefined)	-4	26	0	16	-3	0
CC1CCCCC1NC(=O)c1ccc(N2CCCC2=O)cc1 (centres undefined)	-17	33*	-22	2	-10	-11
CCOc1ccc(S(=O)(=O)Nc2ccccc2C(=O)Nc2ccccc2N2CCOCC2)cc1	3	34*	-3	8	3	13
Nc1cc(Cl)ccc1C(=O)OCC(=O)NC1CCS(=O)(=O)C1 (centres undefined)	3	36*	-7	7	3	1
C/C(=N\N=C(/N)SC1CC(=O)N(c2ccc(Cl)cc2)C1=O)c1cccs1 (centres undefined)	-5	9	-7	6	8	25
c1ccc(-c2nnc3sc(-c4csc5c4CCCC5)nn23)cc1	13	75*	-7	12	-6	21
O=S(=O)(NCc1cn2ccccc2n1)c1cc(F)ccc1F	3	4	1	4	1	-18
CCOC(=O)CSc1nc2c(c(=O)[nH]c(=O)n2C)n1CCCc1ccccc1	-2	8	-4	10	-4	-9
CCCCc1nc(NCC2CCCO2)c(C#N)c2c1COC(C)(C)C2 (centres undefined)	2	96*	-16	4	2	1
CCN(c1ccc(NC(=O)COC(=O)c2ccc(S(=O)(=O)N3CCCC3)cc2)cc1)C(C)C	0	2	-5	2	-3	16
C/C(=N\N=C(/N)SC1CC(=O)N(c2ccc(Br)cc2)C1=O)c1cccs1 (centres undefined)	-5	41*	-10	15	-1	9
O=C(c1ccccc1)c1ccc(OCC(O)CN2CCN(Cc3ccccc3)CC2)cc1 (centres undefined)	8	3	-8	9	6	4
COCCN(Cc1cc2cc(C)cc(C)c2nc1Cl)C(=O)Nc1ccccc1	-2	35*	-10	2	-8	4
COc1ccc(N=C2S/C(=C\c3ccc(N4CCOCC4)o3)C(=O)N2CCc2c[nH]c3ccccc23)cc1	12	32*	-15	131*[fluorescence artefact?]	1	-131
Cc1cc(C)n(-c2nc3ccccc3nc2N2CCCCCC2)n1	5	39*	-11	9	-3	-4
CCCOc1ccc(C(C)=O)cc1CSc1nc(O)cc(=O)[nH]1	14	-5	3	0	-3	6
O=C(NNC(=O)C1CCN(Cc2ccccc2)CC1)c1cccc(Cl)c1	-6	1	-18	2	-1	19
CNC(=S)N1N=C(c2ccc(C)cc2)CC1c1ccc(OC)cc1 (centres undefined)	-6	47*	-13	-1	1	22
